Assay results published in ChEMBL document CHEMBL1131301, “Tyrosine kinase inhibitors. 14. Structure-activity relationships for methylamino-substituted derivatives of 4-[(3-bromophenyl)amino]-6-(methylamino)-pyrido[3,4-d]pyrimidine (PD 158780), a potent and specific inhibitor of the tyrosine kinase activity of receptors for the EGF family of growth factors” (J Med Chem, 1998).
Converted amounts (≈) assume the structure as drawn.

Legend:
[1] = biological target: T1, Epidermal growth factor receptor (Homo sapiens, UniProt P00533); assay: Inhibit of phosphorylation of a tyrosine/glutamic acid copolymer by epidermal growth factor receptor prepared from human A431 carcinoma cell vesicles by immunoaffinity chromatography.
T1 sequence (P00533 whole entry): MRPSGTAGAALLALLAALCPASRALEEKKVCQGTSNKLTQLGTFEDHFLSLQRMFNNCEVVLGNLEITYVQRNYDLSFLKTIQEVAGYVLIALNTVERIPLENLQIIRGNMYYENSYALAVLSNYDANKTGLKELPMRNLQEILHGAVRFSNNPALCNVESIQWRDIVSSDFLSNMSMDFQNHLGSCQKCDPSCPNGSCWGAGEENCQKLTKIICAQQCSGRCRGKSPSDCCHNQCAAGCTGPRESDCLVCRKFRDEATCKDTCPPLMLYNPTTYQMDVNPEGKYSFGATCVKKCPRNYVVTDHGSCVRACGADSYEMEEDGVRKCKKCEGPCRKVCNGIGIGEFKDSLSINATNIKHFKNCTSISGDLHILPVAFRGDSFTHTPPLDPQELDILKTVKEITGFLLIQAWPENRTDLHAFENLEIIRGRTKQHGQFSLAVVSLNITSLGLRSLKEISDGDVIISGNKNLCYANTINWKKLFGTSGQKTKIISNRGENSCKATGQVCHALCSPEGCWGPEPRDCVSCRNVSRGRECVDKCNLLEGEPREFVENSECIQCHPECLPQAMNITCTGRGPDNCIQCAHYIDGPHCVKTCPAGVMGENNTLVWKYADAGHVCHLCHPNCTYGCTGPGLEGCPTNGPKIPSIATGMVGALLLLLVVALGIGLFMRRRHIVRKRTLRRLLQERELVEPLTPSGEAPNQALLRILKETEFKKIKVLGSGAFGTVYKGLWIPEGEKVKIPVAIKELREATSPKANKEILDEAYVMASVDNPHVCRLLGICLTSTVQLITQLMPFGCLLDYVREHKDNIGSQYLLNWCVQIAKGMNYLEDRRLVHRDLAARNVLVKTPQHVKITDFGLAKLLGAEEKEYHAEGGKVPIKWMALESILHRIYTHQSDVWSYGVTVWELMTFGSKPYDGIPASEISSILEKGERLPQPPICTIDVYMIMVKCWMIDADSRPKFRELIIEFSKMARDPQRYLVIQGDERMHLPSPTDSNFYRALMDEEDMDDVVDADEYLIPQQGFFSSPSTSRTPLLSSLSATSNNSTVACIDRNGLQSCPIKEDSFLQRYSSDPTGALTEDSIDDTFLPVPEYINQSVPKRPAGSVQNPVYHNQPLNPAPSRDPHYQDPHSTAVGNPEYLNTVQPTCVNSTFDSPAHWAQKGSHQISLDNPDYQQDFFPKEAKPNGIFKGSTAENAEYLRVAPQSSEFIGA

MCF7 [2] = assay: Net reduction in MCF-7 tumor burden between the first and last treatments in mice at 25 mg/kg ip dose, days 1-15 administration; format: functional; conditions: route intraperitoneal
In short: (§1)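 NCr nu/nu nude mice (18-22 g) were randomized and implanted sc with A431 epidermoid, human-EGFR-transfected NIH 3T3 fibroblast, or MCF-7 breast tumor fragments in the right axilla on day 0. Dosing was ip or oral, by average cage weight, with 6 mice per dose group. Log net cell kill is the net reduction in tumor burden between the first and last treatments.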

A-431 [3] = assay: WWeight change in A431 tumor bearing mice at 25 mg/kg ip dose, days 13-26 administration; format: functional; conditions: route intraperitoneal
MCF7 [4] = assay: Weight change in MCF-7 tumor bearing mice at 25 mg/kg ip dose, days 1-15 administration; format: functional
Insulin receptor [5] = biological target: T2, Insulin receptor (Homo sapiens, UniProt P06213); assay: (§2) Inhibition of insulin receptor(IR)
T2 sequence (P06213 28-758 limits assumed): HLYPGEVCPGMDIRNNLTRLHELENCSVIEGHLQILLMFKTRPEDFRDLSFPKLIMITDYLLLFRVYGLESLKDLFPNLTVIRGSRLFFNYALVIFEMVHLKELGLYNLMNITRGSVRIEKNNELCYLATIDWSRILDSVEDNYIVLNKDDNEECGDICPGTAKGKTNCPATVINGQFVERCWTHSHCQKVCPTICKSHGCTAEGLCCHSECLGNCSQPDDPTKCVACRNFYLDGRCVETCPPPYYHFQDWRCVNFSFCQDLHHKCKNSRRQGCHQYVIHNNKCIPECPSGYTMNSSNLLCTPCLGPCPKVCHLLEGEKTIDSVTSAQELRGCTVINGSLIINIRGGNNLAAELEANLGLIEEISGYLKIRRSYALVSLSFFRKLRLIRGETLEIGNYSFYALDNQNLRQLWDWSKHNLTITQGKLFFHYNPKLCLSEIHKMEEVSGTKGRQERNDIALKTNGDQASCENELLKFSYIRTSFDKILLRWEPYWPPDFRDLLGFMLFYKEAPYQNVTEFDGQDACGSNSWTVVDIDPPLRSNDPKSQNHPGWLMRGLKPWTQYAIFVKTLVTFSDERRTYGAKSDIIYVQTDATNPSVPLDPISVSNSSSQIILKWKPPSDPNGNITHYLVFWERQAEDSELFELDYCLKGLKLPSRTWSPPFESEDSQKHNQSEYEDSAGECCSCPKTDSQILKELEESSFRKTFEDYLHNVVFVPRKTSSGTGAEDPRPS
T2 sequence (P06213 763-1382 limits assumed): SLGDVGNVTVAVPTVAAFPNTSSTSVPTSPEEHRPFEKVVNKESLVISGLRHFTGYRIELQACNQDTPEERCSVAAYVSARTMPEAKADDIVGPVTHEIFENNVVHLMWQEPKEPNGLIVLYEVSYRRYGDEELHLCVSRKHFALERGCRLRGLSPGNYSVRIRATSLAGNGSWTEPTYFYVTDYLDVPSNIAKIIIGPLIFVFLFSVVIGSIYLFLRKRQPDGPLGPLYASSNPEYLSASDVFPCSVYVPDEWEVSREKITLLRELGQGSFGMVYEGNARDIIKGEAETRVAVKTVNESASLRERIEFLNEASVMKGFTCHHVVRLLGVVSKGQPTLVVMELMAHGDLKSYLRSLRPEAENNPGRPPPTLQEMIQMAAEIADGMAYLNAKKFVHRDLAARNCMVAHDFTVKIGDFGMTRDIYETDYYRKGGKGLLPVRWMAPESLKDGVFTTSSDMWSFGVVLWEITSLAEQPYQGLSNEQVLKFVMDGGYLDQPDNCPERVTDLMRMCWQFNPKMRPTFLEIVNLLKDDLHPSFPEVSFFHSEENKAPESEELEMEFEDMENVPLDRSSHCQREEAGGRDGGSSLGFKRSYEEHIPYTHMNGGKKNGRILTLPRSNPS

[6] = Aqueous solubility ([…] degree C); format: physicochemical; conditions: for solubility: water, read-out: S
[7] = biological target: T1, Epidermal growth factor receptor; assay: Inhibition of autophosphorylation of epidermal growth factor receptor in A431 cells in culture
SK-OV-3 [8] = assay: Weight change in SKOV-3 tumor bearing mice at 25 mg/kg ip dose, days 10-14,17-21,24-28 administration; format: functional; conditions: route intraperitoneal
SK-OV-3 [9] = assay: Ratio of treated and control SKOV-3 median tumor mass*100% in mice at 25 mg/kg ip dose, days 10-14,17-21,24-28 administration; format: functional; conditions: route intraperitoneal
MCF7 [10] = assay: Difference in days for treated (T) and control (C) MCF-7 tumor fragments to reach 750 mg in mice at 25 mg/kg ip dose, administration days 1-15; format: functional; conditions: route intraperitoneal
[11] = biological target: T1, Epidermal growth factor receptor; assay: Inhibition of EGF-dependent autophosphorylation of EGF-R in A431 cells
Mus musculus [12] = assay: Weight change of EGFR tumor bearing mice at 400 mg/kg peroral dose, days 1-15 administration; format: functional; conditions: route oral
Mus musculus [13] = assay: Net reduction in EGFR tumor burden between the first and last treatments in mice at 400 mg/kg peroral dose, days 1-15 administration; format: functional; conditions: route oral; in short: as §1
A-431 [14] = assay: Difference in days for treated (T) and control (C) A431 tumor fragments to reach 750 mg in mice at 25 mg/kg peroral dose, administration days 7-21; format: functional; conditions: route oral
Mus musculus [15] = assay: Net reduction in EGFR tumor burden between the first and last treatments in mice at 25 mg/kg ip dose, days 1-15 administration; format: functional; conditions: route intraperitoneal; in short: as §1
Mus musculus [16] = assay: Difference in days for treated (T) and control (C) EGFR tumor fragments to reach 750 mg in mice at 400 mg/kg peroral dose, administration days 1-15; format: functional; conditions: route oral
Mus musculus [17] = assay: Ratio of treated and control EGFR median tumor mass*100% in mice at 400 mg/kg peroral dose, days 1-15 administration; format: functional; conditions: route oral
In short: (§3)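 Nude mice (NCr nu/nu, 18-22 g) were randomized and implanted sc with tumor fragments in the right axilla on day 0. Tumor lines were A431 epidermoid, NIH 3T3 fibroblasts transfected with human EGFR, and MCF-7 breast. Dosing was ip or oral, by average cage weight, with 6 mice/dose group. Vehicle was 6% dimethylacetamide/94% 50 mM sodium lactate pH 4.0 (suspension), or isethionate salt in water.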

MCF7 [18] = assay: Ratio of treated and control MCF-7 median tumor mass*100% in mice at 25 mg/kg ip dose, days 1-15 administration; format: functional; conditions: route intraperitoneal; in short: as §3
SK-OV-3 [19] = assay: Difference in days for treated (T) and control (C) SKOV-3 tumor fragments to reach 750 mg in mice at 25 mg/kg ip dose, administration days 10-14,17-21,24-28; format: functional; conditions: route intraperitoneal
[20] = biological target: T3, Fibroblast growth factor receptor (Homo sapiens, UniProt P22607+P11362+P22455+P21802); assay: (§4) Inhibition of fibroblast growth factor receptor(FGFR); format: protein assay
A-431 [21] = assay: Difference in days for treated (T) and control (C) A431 tumor fragments to reach 750 mg in mice at 12 mg/kg peroral dose, administration days 7-21; format: functional; conditions: route intraperitoneal, in the assay text read “intraperitoneal” for “peroral”; in short: as §3
A-431 [22] = assay: Net reduction in A431 tumor burden between the first and last treatments in mice at 12 mg/kg ip dose, days 7-21 administration; format: functional; conditions: route intraperitoneal; in short: as §1
A-431 [23] = assay: Ratio of treated and control A431 median tumor mass*100% in mice at 25 mg/kg peroral dose, days 13-26 administration; format: functional, Mus musculus; conditions: route intraperitoneal, in the assay text read “intraperitoneal” for “peroral”; in short: as §3
A-431 [24] = assay: Net reduction in A431 tumor burden between the first and last treatments in mice at 25 mg/kg ip dose, administration days 13-26; format: functional; conditions: route intraperitoneal; in short: as §1
Mus musculus [25] = assay: Weight change of EGFR tumor bearing mice at 25 mg/kg ip dose, days 1-15 administration; format: functional; conditions: route intraperitoneal
Mus musculus [26] = assay: Ratio of treated and control EGFR median tumor mass*100% in mice at 25 mg/kg ip dose, days 1-15 administration; format: functional; conditions: route intraperitoneal; in short: as §3
[27] = biological target: T1, Epidermal growth factor receptor; assay: (§5) Inhibition of tyrosine/glutamic acid copolymer phosphorylation by epidermal growth factor receptor prepared of human A431
A-431 [28] = assay: Weight change in A431 tumor bearing mice at 12 mg/kg ip dose, days 7-21 administration; format: functional; conditions: route intraperitoneal
A-431 [29] = assay: Ratio of treated and control A431 median tumor mass*100% in mice at 12 mg/kg peroral dose, days 7-21 administration; format: functional; conditions: route intraperitoneal, in the assay text read “intraperitoneal” for “peroral”; in short: as §3
[30] = (§6) Inhibition of Platelet-derived growth factor receptor (PDGFR)
Mus musculus [31] = assay: Difference in days for treated (T) and control (C) EGFR tumor fragments to reach 750 mg in mice at 25 mg/kg ip dose, administration days 1-15; format: functional; conditions: route intraperitoneal
[32] = biological target: Receptor tyrosine-protein kinase erbB-2 (Homo sapiens, UniProt P04626); assay: Inhibition of heregulin-dependent autophosphorylation of ErbB2 receptor in MDA-MB-453 cells; format: functional, cell-based
Chain of Receptor tyrosine-protein kinase erbB-2 (P04626 whole entry): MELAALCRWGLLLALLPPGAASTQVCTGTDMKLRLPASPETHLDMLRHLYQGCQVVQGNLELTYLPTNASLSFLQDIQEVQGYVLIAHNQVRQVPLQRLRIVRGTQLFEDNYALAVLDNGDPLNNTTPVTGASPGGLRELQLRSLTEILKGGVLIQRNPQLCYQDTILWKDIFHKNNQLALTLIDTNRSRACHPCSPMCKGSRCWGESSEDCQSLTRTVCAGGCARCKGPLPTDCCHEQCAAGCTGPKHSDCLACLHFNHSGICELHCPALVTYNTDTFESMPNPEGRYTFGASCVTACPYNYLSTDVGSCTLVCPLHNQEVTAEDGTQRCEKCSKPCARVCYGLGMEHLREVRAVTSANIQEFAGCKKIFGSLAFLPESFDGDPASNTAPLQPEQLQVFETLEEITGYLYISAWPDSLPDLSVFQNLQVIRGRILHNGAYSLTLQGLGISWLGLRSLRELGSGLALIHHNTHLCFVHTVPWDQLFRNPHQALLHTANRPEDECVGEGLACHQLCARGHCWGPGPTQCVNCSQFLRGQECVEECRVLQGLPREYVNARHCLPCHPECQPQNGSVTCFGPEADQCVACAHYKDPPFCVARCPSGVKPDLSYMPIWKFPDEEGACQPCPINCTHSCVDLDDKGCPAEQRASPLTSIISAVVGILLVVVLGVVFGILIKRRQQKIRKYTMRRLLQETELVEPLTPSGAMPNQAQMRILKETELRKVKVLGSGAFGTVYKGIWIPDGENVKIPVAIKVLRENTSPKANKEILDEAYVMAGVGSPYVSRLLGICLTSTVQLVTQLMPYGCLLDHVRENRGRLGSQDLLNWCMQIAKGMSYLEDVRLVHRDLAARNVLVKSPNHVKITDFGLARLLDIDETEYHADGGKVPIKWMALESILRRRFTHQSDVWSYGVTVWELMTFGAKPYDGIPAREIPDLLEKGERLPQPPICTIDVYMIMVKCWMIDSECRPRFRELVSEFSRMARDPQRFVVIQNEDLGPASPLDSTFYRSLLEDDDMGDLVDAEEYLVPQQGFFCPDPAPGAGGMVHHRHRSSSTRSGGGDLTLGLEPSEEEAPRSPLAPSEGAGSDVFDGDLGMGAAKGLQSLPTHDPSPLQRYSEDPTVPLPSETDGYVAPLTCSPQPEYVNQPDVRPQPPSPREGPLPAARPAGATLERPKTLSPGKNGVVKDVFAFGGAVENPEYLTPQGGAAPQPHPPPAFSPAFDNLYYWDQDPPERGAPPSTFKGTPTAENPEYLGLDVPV

[33] = biological target: T4, Proto-oncogene tyrosine-protein kinase Src (Homo sapiens, UniProt P12931); assay: (§7) Inhibition of c-Src tyrosine kinase
T4 sequence (P12931 2-536 limits assumed): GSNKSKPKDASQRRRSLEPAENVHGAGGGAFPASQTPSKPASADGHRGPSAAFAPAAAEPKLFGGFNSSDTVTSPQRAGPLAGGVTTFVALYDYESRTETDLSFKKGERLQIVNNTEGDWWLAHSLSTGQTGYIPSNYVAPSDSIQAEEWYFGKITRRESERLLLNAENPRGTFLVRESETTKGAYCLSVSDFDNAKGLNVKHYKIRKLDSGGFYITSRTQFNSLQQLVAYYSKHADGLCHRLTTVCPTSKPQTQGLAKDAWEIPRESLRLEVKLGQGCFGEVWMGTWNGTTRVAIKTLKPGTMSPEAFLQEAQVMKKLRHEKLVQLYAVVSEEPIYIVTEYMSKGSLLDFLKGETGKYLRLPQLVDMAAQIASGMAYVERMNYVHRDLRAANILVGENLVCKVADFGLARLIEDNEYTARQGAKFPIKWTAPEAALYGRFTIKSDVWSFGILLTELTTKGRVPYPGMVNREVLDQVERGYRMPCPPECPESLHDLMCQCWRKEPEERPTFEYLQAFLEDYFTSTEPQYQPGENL

Mus musculus [34] = assay: Ratio of treated and control EGFR median tumor mass*100% in mice at 200 mg/kg peroral dose, days 1-15 administration; format: functional; conditions: route oral; in short: as §3
A-431 [35] = assay: Difference in days for treated (T) and control (C) A431 tumor fragments to reach 750 mg in mice at 25 mg/kg intraperitoneal dose, administration days 7-21
A-431 [36] = assay: Ratio of treated and control A431 median tumor mass*100% in mice at 25 mg/kg peroral dose, days 7-21 administration; format: functional; conditions: route intraperitoneal, in the assay text read “intraperitoneal” for “peroral”; in short: as §3
[37] = biological target: T1, Epidermal growth factor receptor; assay: as §5; remark: listed apart in the source
Mus musculus [38] = assay: Difference in days for treated (T) and control (C) EGFR tumor fragments to reach 750 mg in mice at 200 mg/kg peroral dose, administration days 1-15; format: functional; conditions: route oral
Mus musculus [39] = assay: Weight change of EGFR tumor bearing mice at 200 mg/kg peroral dose, days 1-15 administration; format: functional, organism-based; parameters: dose 200 mg/kg
Mus musculus [40] = assay: Log net cell kill of A431 tumor bearing mice at 25 mg/kg intraperitoneal dose, days 7-21 administration
A-431 [41] = assay: Weight change in A431 tumor bearing mice at 25 mg/kg ip dose, days 7-21 administration; format: functional; conditions: route intraperitoneal
Insulin receptor [42] = biological target: T2, Insulin receptor; assay: as §2; format: functional
[43] = biological target: T3, Fibroblast growth factor receptor; assay: as §4; format: functional
[44] = as §6; format: functional
[45] = biological target: T4, Proto-oncogene tyrosine-protein kinase Src; assay: as §7; format: functional
Mus musculus [46] = assay: Net reduction in EGFR tumor burden between the first and last treatments in mice at 200 mg/kg peroral dose, days 1-15 administration; format: functional; conditions: route oral; in short: as §1
A-431 [47] = assay: Net reduction in A431 tumor burden between the first and last treatments in mice at 25 mg/kg ip dose, days 7-21 administration; format: functional; conditions: route intraperitoneal; in short: as §1
Mus musculus [48] = assay: Weight change of EGFR tumor bearing mice at 25 mg/kg ip dose, days 1-15 administration; conditions: route intraperitoneal

Compound `Brc1cccc(Nc2ncnc3cnc(NCCN4CCOCC4)cc23)c1` has an IC50 [1] of 0.65 nM, a Net cell kill (MCF7 [2]) of -0.1 log10 and a Weight change (A-431 [3]) of -1.1 g. For the same compound, the Weight change (MCF7 [4]) was “Weight gain”, the IC50 (Insulin receptor [5]) was over 50000 nM and the solubility [6] was 10 mM (≈ 4.29 mg/mL). The IC50 [7] was 7.9 nM, the Weight change (SK-OV-3 [8]) was -2.1 g and the T/C (SK-OV-3 [9]) was 100%. It also gave a T-C (MCF7 [10]) of 11.7 days, an IC50 [11] of 7.9 nM and a Weight change (Mus musculus [12]) of -2 g. It also gave a Net cell kill (Mus musculus [13]) of -1.1 log10, a T-C (A-431 [14]) of 2.1 days and a Net cell kill (Mus musculus [15]) of -1.2 log10. The T-C (Mus musculus [16]) was 2.8 days, the T/C (Mus musculus [17]) was 15% and the T/C (MCF7 [18]) was 34%. It also gave a T-C (SK-OV-3 [19]) of 0 days, an IC50 [20] of over 50000 nM and a T-C (A-431 [21]) of 1.9 days. It also gave a Net cell kill (A-431 [22]) of -0.7 log10, a T/C (A-431 [23]) of 98% and a Net cell kill (A-431 [24]) of -0.3 log10. For the same compound, the Weight change (Mus musculus [25]) was -1.3 g, the T/C (Mus musculus [26]) was 77% and the IC50 [27] was 0.7 nM. It also gave a Weight change (A-431 [28]) of -0.2 g, a T/C (A-431 [29]) of 93% and an IC50 [30] of over 50000 nM. For the same compound, the T-C (Mus musculus [31]) was 1.2 days, the IC50 [32] was 219 nM and the IC50 [33] was over 50000 nM.

`CCN(CC)CC(O)CNc1cc2c(Nc3cccc(Br)c3)ncnc2cn1` (stereo not given) showed a T/C (Mus musculus [34]) of 94%, a T-C (A-431 [35]) of 5 days and a T/C (A-431 [36]) of 62%. For the same compound, the Net cell kill (MCF7 [2]) was -0.6 log10, the IC50 [37] was 4.6 nM and the Weight change (MCF7 [4]; route intraperitoneal) was -0.3 g. The T-C (Mus musculus [38]) was 0 days, the solubility [6] was 36 mM (≈ 16 mg/mL) and the Weight change (Mus musculus [39]) was “Weight gain”. The “Log net cell kill” value (Mus musculus [40]) was -0.5 log10, the IC50 [7] was 28 nM and the T-C (MCF7 [10]) was 3.3 days. It also gave an IC50 [11] of 28 nM, a Weight change (A-431 [41]) of -0.7 g and a Net cell kill (Mus musculus [15]) of -0.9 log10. The IC50 (Insulin receptor [42]) was over 50000 nM, the IC50 [43] was over 50000 nM and the T/C (MCF7 [18]) was 77%. The IC50 [44] was over 50000 nM, the Weight change (Mus musculus [25]) was -0.9 g and the T/C (Mus musculus [26]) was 44%. The IC50 [27] was 4.6 nM, the T-C (Mus musculus [31]) was 5 days and the IC50 [32] was 1100 nM. The IC50 [45] was over 50000 nM.

In the case of `CN(C)CCNc1cc2c(Nc3cccc(Br)c3)ncnc2cn1`, the T/C (Mus musculus [34]) is reported as 47%, the T-C (A-431 [35]) is reported as 4.7 days and the T/C (A-431 [36]) is reported as 66%. The IC50 [37] was 1.1 nM, the T-C (Mus musculus [38]) was 1.1 days and the IC50 (Insulin receptor [5]) was over 50000 nM. For the same compound, the S ([6]; buffer) was over 48 mM, the Weight change (Mus musculus [39]) was “Weight gain” and the Net cell kill (Mus musculus [46]) was -1.3 log10. It also gave an IC50 [7] of 43 nM, a Net cell kill (A-431 [47]) of -0.5 log10 and a Weight change (Mus musculus [48]) of -1.1 g. For the same compound, the IC50 [11] was 43 nM, the Weight change (A-431 [41]) was -1.4 g and the Net cell kill (Mus musculus [15]) was -1 log10. For the same compound, the IC50 [20] was over 50000 nM, the T/C (Mus musculus [26]) was 43% and the IC50 [27] was 1.1 nM. It also gave an IC50 [30] of over 50000 nM, a T-C (Mus musculus [31]) of 3.3 days and an IC50 [32] of 379 nM. The IC50 [33] was over 50000 nM.
